Most compounds without a hit are left out; they make up all but 2.2% or so of the library.
Mdm2 ligase inh – inhibitors of human Mdm2 E3 ubiquitin ligase. hit rate 0.11% among 210,000. cell-based MDM2 ubiquitination luciferase reporter, 2 h; 0 = plate control, 100 = twice control, blank-subtracted. Q00987. signal enhancement, % at 5 µM;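 active = signal enhancement of 30% or more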;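 note: luminescence tracks abundance of the self-degrading MDM2-luciferase fusion protein; higher signal means inhibition of MDM2 E3 ligase activity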
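system = mammalian cells stably expressing self-ubiquitinating, self-degrading MDM2 E3–luciferase fusion | quantity = 2000 cells per well seeded | incubation = 4 h cell settling then 2 h compound exposure, 37 °C | signal = SteadyLite luminescence, 15 min reagent step | benchmarks = plate control and blank wells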
RBBP9 inhibitor – blocks human serine hydrolase RBBP9; O75884; recombinant RBBP9, FP-Rh probe fluorescence polarization; hit rate 0.2% among 220,000; AID 1515; inhibition, % at 7.94 µM;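 active = inhibition above the campaign mean of all tested compounds plus 3 SD, cut at about 14% in these data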;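 note: plate controls were DMSO wells with RBBP9 for no effect and wells lacking RBBP9 protein for full effect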
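System: RBBP9 protein / Quantity: 2.5 µM RBBP9 dispensing solution, before mixing / Also added: Serine-hydrolase probe FP-Rh, 375 nM pre-mixing / Dosing: 7.94 µM single dose, 0.794% DMSO / Timing: enzyme-compound preincubation 30 min, then probe labeling 45 min, 25 °C / Signal: FP readout at 525/598 nm / Controls: DMSO-treated enzyme wells and wells lacking RBBP9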
Wee1 stabilizer – inhibitors of human Wee1 degradation; reporter increase, % at 5 µM; P30291; hit rate 1.2% among 220,000; HeLa Luc-Wee1K328M stability, luciferase luminescence; 100% = proteasome inhibitor MG132 effect;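 active = activation above the mean of all tested compounds plus 3 SD, set per screening run, cut at about 8.8% in these data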;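 note: cells exposed to compound for 20 h before luminescence read; 0% = DMSO alone and 100% = MG132 at 30 µM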
Target sequence (P30291 whole entry K328M): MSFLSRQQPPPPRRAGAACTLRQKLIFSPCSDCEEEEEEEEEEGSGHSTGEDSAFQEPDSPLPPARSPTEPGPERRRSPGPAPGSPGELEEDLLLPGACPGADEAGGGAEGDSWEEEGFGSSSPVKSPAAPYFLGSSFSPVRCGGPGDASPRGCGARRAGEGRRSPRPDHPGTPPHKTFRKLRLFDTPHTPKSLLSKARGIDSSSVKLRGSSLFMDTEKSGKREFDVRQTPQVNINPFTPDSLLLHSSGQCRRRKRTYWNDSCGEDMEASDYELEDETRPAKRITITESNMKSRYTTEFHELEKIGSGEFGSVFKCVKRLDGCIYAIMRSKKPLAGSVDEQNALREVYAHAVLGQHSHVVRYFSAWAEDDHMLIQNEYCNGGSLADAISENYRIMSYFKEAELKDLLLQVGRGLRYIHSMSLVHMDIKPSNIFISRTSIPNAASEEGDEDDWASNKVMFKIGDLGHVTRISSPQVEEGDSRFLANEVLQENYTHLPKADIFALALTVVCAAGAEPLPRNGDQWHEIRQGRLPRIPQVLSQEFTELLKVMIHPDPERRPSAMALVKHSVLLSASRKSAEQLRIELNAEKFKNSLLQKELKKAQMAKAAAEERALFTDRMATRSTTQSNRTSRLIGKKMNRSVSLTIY
Ins promoter up – MIN6 insulin promoter up-regulation | hit rate 0.3% among 190,000 | MIN6 insulin promoter-GFP reporter, high-content imaging; hits give high values | z-score at 5 µM;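 active = z-score above 3 at 5 µM with at least 500 cells counted in the well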
Hsp70 activator – switches on Hsp70 transcription | AID 1203 | HeLa Hsp70 promoter luciferase reporter, luminescence; scaled: vehicle 0, proteasome-inhibitor control 100% | activation, % at 10 µM | hit rate 0.04% among 200,000;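 active = activation above the mean across all tested compounds plus 3 SD, cutoff set per campaign, cut at about 5.5% in these data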;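 note: 100% = MG132 at 30 µM as the positive control and 0% = DMSO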
INS promoter inh – TRM-6 insulin promoter activity inhibition. TRM-6 cells, insulin promoter-eGFP reporter, imaging; reporter expression induced with tamoxifen. inhibition, % at 2 µM. hit rate 0.9% among 130,000;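 active = inhibition above the mean plus 3 SD, with well images judged a real hit on visual review, cut at about 60% in these data, passing the limit was not always enough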
Wee1 degr conf – confirmation of human Wee1 degradation inhibitors | shares compounds with Wee1 stabilizer | HeLa Luc-Wee1K328M degradation, luminescence; vehicle 0%, proteasome-blocked wells 100% | activation, % at 5 µM | hit rate 4% among 1,100 | AID 1410; in the data active = activation above about 8.9%
The depositor's hits bear a star; / = no result given.

SMILES | Mdm2 ligase inh | RBBP9 inhibitor | Wee1 stabilizer | Ins promoter up | Hsp70 activator | INS promoter inh | Wee1 degr conf
CC(c1ccccc1)n1cc(C(=O)NCC2COc3ccccc3O2)nn1 (stereo not given) | -13 | 1 | 15* | -0.09 | 0 | 39 | 3
CC(=O)Nc1ccc(C(=O)Nc2nc(-c3ccccn3)cs2)cc1 | -4 | -7 | 3 | -0.99 | 0 | / | /
CCN(CC(=O)NCc1cccs1)c1ccc(S(=O)(=O)N2CCCC2)cn1 | 0 | 1 | 14* | 2 | 0 | -33 | 2
O=C(Cc1ccccc1)Nc1ccccc1N1CCCC1 | -3 | -10 | -3 | -0.39 | 0 | / | /
COc1cc(O)c(C(C)=O)cc1OC | -1 | -2 | 11* | / | 0 | 52 | 1
COc1ccc(/C=C/C(=O)c2ccccn2)cc1 | 10 | -7 | 12* | 0.31 | 0 | 19 | -1
CCOc1ccc2oc(-c3ccccc3)c(C(=O)N(C)C)c2c1 | / | -7 | 7 | 0.37 | 0 | 64 | /
O=C(Nc1ccc(F)cc1F)Nc1ccc(F)cc1F | -90 | -2 | 8 | -1.2 | 0 | 0 | /
COC(=O)c1cccc(Nc2ncnc3sccc23)c1 | -6 | -3 | 14* | -1.7 | 0 | / | 0
Cc1cnc(C(=O)N2CCCC(C(=O)c3ccc(Cl)cc3C)C2)cn1 (stereo not given) | -4 | -10 | -1 | -0.33 | 0 | / | /
COc1cc2c(cc1OC)CN(C(C)C(=O)Nc1ccc(NC(C)=O)cc1)CC2 (stereo not given) | -3 | -3 | 1 | -0.84 | 0 | 27 | /
O=C(Nc1ccc2nc3ccccc3nc2c1)c1ccc(Br)cc1 | -12 | -6 | -3 | 0.45 | 0 | / | /
CCc1oc(C(=O)OC)cc1CSC(=N)N | -39 | -5 | 2 | -0.05 | / | / | /
CCOC(=O)C(=NCC1CCCO1)NNc1ccccc1Cl (stereo not given) | / | 1 | 6 | 0.11 | / | / | /
O=C(Nc1ccccc1)N(c1ccccc1)C1C=CS(=O)(=O)C1 (stereo not given) | -15 | 6 | 0 | -0.11 | / | / | /
Cc1ccsc1/C=N\NC(=O)c1cc(C(C)(C)C)[nH]n1 | -7 | 1 | 44* | -0.39 | 0 | 0 | 3
Cc1ccc(/C=C/C(=O)Nc2ccc(Oc3ccccc3)cc2)o1 | -1 | -6 | 15* | -0.09 | 0 | 45 | 2
Cc1ccsc1/C=N/Nc1nc2ccccc2s1 | -17 | -1 | 14* | 0.32 | 0 | 25 | 6
Cc1ccc(NC2=C(CC(=O)O)C(c3ccccc3)N(c3ccc(C)cc3)C2=O)cc1 (stereo not given) | -17 | 7 | 3 | -0.92 | 0 | -22 | /
O=C(Cc1ccccc1)Nc1ccccc1N1CCOCC1 | -6 | -2 | 21* | 0.85 | 0 | 23 | 1
Fc1ccc(CSc2ccc(-c3ccco3)nn2)cc1 | -14 | -6 | 12* | -0.13 | 0 | / | 7
N#CCCn1c(O)c(N=NC(=O)CNC(=O)c2cccs2)c2ccccc21 | -6 | -2 | 15* | / | / | / | -1
O=C(CCC1CCCN(C(=O)Cn2cnnn2)C1)NCc1ccccc1F (stereo not given) | -47 | 4 | 2 | -0.11 | 0 | / | /
CC(C)Cn1c(N)c(C(=O)COC(=O)c2ccc([N+](=O)[O-])o2)c(=O)n(C)c1=O | -7 | 2 | 16* | 0.21 | 0 | -25 | 3
COC(=O)c1ccccc1NC(=O)Cn1c(CCC(=O)O)ccc1-c1cccs1 | -4 | -3 | 17* | 0.08 | 0 | 27 | 7
SMILES | Mdm2 ligase inh | RBBP9 inhibitor | Wee1 stabilizer | Ins promoter up | Hsp70 activator | INS promoter inh | Wee1 degr conf
COc1cccc2c(=O)n(CC(=O)Nc3ccccc3F)ccc12 | -16 | -6 | 1 | 1 | 0 | / | /
COc1ccc(-c2cc(C(F)(F)F)n3nc(C(=O)N4CCCCC4)cc3n2)cc1 | -7 | -7 | -1 | -0.76 | 0 | -21 | /
CCCSc1nsc(NC(=O)CCC)n1 | -5 | -11 | 13* | / | 0 | 0 | 4
Cc1nc2ccc(F)cc2cc1C(=O)Nc1ccc(Cl)c(Cl)c1 | -10 | -11 | 15* | / | 0 | -2 | 0
CN1/C(=C\C(=O)COC(=O)CNC(=O)c2ccc3ccccc3c2)C(C)(C)c2ccccc21 | 7 | -10 | -2 | 0.35 | 0 | 13 | /
O=C(CCc1nnc(Cc2c[nH]c3ccccc23)o1)NCC1CC12CCCCC2 (stereo not given) | 5 | -12 | -4 | 0.22 | -1 | / | /
O=c1[nH][nH]c2ccccc2c1=O | -10 | -2 | 14* | -0.9 | / | / | 2
O=C(CC(=O)c1ccccc1O)c1cccc(F)c1 | -12 | 1 | 11* | -0.23 | 2 | -35 | 4
CNC(=O)c1c(Cl)cnn1-c1ccc(F)cc1 | -6 | 0 | 13* | -0.49 | 0 | / | 3
Cc1cc(/C=C2\SC(=S)NC2=O)c(C)n1-c1ccccc1 | -29 | 2 | 15* | 0.97 | / | / | 4
O=C(C(=O)N1CCCC1CO)N1CCCC1CO (stereo not given) | 9 | -3 | 5 | 0.1 | 0 | / | /
CCOc1ccc2c(c1)C(c1ccccc1)=NNC(c1ccccc1)=N2 | / | -4 | 0 | 0.13 | 0 | -85 | /
COc1ccc(NC(=O)c2nn(C34CC5CC(CC(C5)C3)C4)cc2[N+](=O)[O-])cc1 | -8 | -4 | 11* | -0.31 | 0 | 52 | 0
COc1ccc(Nc2nc(Cl)nc(Nc3ccc(OC)cc3)n2)cc1 | -22 | -9 | 13* | -1.1 | 0 | 19 | 2
CC(C)CC(=O)NC(c1ccccc1Cl)c1c(O)ccc2ccccc12 (stereo not given) | -5 | 3 | 21* | 0.14 | 0 | / | 2
O=C(Oc1ccc(=O)n(-c2ccccc2)n1)c1cccc(Cl)c1 | -16 | -1 | 11* | / | 0 | 49 | 3
CCN(C(=O)CSc1nnc(C)n1Cc1ccccc1)C1CCS(=O)(=O)C1 (stereo not given) | -19 | -12 | 13* | -0.36 | 0 | / | 0
C(=N\Nc1nc2ccccc2s1)/c1ccco1 | -1 | -2 | 12* | -0.29 | 0 | / | 3
Cc1ccc(N2CCN(c3ccc(NCc4nc5ccccc5n4C)cc3)CC2)cc1 | 5 | -3 | -2 | -0.66 | 0 | 11 | /
CC(=O)c1ccc(N=Nc2ccc(C)cc2)cc1 | -53 | -9 | 24* | -0.6 | 0 | / | -4
CCN(CC)C(=O)c1sc2c(c1C)c(=O)n(-c1ccc(OC)cc1OC)c(=O)n2CC(=O)c1ccccc1 | -12 | -1 | 12* | -0.53 | 0 | -7 | -1
Cc1c(C(=O)NCCSCc2c(F)cccc2Cl)cnn1-c1ccc(F)cc1 | -14 | -8 | 2 | -0.62 | / | / | /
